Bioassay records as filed in PubChem BioAssay.
Rpn11 block = Rpn11 (PSMD14) deubiquitinase inhibitors, primary screen, biochemical, fluorescence polarization, uHTS | 26S proteasome non-ATPase regulatory subunit 14 (Homo sapiens), O00487 | human 26S proteasome, Ub4-pepOG fluorescence polarization; 20S core pre-blocked with epoxomicin | calls only at 20 µM | hit rate 0.59% among 360,000 | AID 588493, 2011;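 active means inhibition at 20 µM, scaled to each plate's controls, above about 33%, limit read from the data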
Target sequence (O00487 whole entry, looked up): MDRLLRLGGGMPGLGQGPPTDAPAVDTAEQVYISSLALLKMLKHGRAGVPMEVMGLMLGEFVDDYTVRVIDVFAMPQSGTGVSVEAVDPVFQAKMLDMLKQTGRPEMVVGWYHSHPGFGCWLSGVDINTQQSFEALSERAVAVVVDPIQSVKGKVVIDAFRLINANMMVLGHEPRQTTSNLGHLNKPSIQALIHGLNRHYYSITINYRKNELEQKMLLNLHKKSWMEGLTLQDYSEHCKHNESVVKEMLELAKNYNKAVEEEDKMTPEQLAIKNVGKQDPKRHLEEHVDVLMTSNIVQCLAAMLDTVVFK
IDE act = human IDE activators in live cells, primary screen, fluorescence polarization, HEK cells, FAbeta-B substrate; Insulin-degrading enzyme (Homo sapiens), P14735; FAbeta-B cleavage; 0% vehicle, 100% cell-free pure enzyme wells; activation, % at 5.96 µM; hit rate 0.073% among 340,000; AID 493087, 2011;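 active means activation above the mean of all tested compounds plus 3 SD, set per screening campaign, cut at about 17% in these data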
HNF4A DNA FP = change in binding of human HNF4A to DNA, primary screen, biochemical, fluorescence polarization, FITC-DNA; 1 h; activity change, % at 10 µM; hit rate 0.3% among 360,000; AID 1224865, 2016; in the data active means activity change above about 30%, passing the limit was not always enough
IDE inh = human IDE inhibitors in live cells, primary screen, fluorescence polarization, HEK cells, FAbetaB substrate; AID 434962, 2010; inhibition, % at 5.59 µM; hit rate 0.41% among 320,000; FAbetaB cleavage;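 active means percent inhibition above the average of all tested compounds plus 3 SD, set per screening campaign, cut at about 16% in these data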;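 further: IDE supplied by intact live HEK cells; FP after avidin binding of uncleaved biotin substrate so inhibition keeps polarization high; 0% = DMSO wells and 100% = 60 µM reference IDE inhibitor Ii1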
CSN inh = inhibitors of CSN-mediated cullin deneddylation, primary screen, biochemical, fluorescence polarization, uHTS. COP9 signalosome complex subunit 5 (Homo sapiens), Q92905. Purified CSN, SCF-Nedd8-OG deneddylation. inhibition, % at 12.5 µM. hit rate 0.38% among 360,000. AID 651999, 2013;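 active means pattern-corrected inhibition above about 35%, with an unprinted fluorescence ratio check between 0.5 and 1.5, limit read from the data, passing the limit was not always enough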;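 further: 0% = enzyme with substrate and 100% = substrate without enzyme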
Target sequence (Q92905 whole entry, looked up, one chain of several): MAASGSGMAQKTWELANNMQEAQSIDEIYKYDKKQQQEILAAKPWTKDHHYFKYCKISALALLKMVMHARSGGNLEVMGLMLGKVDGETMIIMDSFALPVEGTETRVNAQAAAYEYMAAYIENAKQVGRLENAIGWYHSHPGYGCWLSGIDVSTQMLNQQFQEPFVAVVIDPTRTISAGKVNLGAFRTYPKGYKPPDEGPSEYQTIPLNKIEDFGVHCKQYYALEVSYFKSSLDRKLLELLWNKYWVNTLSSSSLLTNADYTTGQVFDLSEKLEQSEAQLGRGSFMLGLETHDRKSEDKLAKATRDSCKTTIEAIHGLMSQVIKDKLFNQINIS
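Schedule: reaction 90 min, room temperature / Assay system: HEK293T-derived human Csn5 enzyme / Input: Csn5 at 0.24 nM final / Measure: inhibition of Csn5 cleavage, % / Control set: substrate-only high control, full reaction low control / Technique: fluorescence polarization of the substrate / Buffer or medium: Tris/NaCl/DTT buffer, pH 7.5 / Reagent: SCFSkp2-Nedd8OG substrate at 10 nM final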
TPT1 inh = Candida albicans TPT1 enzyme inhibitors, primary screen, biochemical, fluorescence polarization; tRNA 2'-phosphotransferase TPT1 (Candida albicans SC5314); recombinant caTPT1, FP RNA substrate dephosphorylation; inhibition, % at 5 µM; hit rate 0.81% among 300,000;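 active means inhibition above the mean of all tested compounds plus 3 SD, set per screening campaign, cut at about 24% in these data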;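 further: plate controls were DMSO alone for no effect and ferristatin control at 100 nM for full effect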
Rpn11 inh conf = Rpn11 (PSMD14) deubiquitinase inhibitors, confirmation, biochemical, fluorescence polarization, single concentration; shares compounds with Rpn11 block; purified human 26S proteasome, Ub4-pepOG fluorescence polarization; proteasome pretreated with epoxomicin; inhibition, % at 20 µM; hit rate 29% among 1,900
MMP-2 counter = MMP-2 enzyme inhibition, confirmation, counter-screen for RPN11 inhibitor project, biochemical, fluorescence, single concentration. shares compounds with Rpn11 block. recombinant MMP-2, FRET peptide cleavage fluorescence. inhibition, % at 20 µM. hit rate 4% among 1,900;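 further: human MMP-2 activated beforehand with APMA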
Thrombin FP = bovine thrombin protease inhibition, confirmation, counter-screen for Rpn11 inhibitor project, biochemical, fluorescence polarization, single concentration; bovine thrombin cleavage of Ub4-pepOG; AID 602333, 2012; inhibition, % at 20 µM; shares compounds with Rpn11 block; hit rate 13% among 1,900;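 active means mean inhibition at least 40% at 20 µM, or signal 3 deviations below plate average, so some actives read negative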;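 further: plate controls were thrombin with DMSO for no effect and buffer wells lacking thrombin for full effect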
The depositor's hits bear a star; i = inactive; / = no result shown; + = active, no number. This is a sample that favours compounds with a hit; in the whole collection about 1.7% have one here. Unless noted, no stated cut-off is given here; in the data, active means inhibition above about 40%; inactive means the rest.

SMILES	Rpn11 block	IDE act	HNF4A DNA FP	IDE inh	CSN inh	TPT1 inh	Rpn11 inh conf	MMP-2 counter	Thrombin FP
N#Cc1ccc(-c2ccc(OCC(=O)NCC(=O)Nc3ccc(F)c(F)c3F)cc2)cc1	+	-7	-1	2	7	2	97*	-30	-5
Cc1ccc(S(=O)(=O)N(C)c2ccc(OCc3cccc(C)c3)cc2)cc1	i	0	2	3	0	-1	/	/	/
N#C/C(=C\c1ccc(Cl)cc1)c1nc(-c2ccco2)cs1	i	0	-2	8	-12	7	/	/	/
CC(C)C(N)c1csc(Nc2nncc3ccccc23)n1 (configuration not stated)	i	/	0	/	1	/	/	/	/
O=C1N/C(=C/c2cccn2-c2ccccc2)C(=O)N1Cc1ccc(F)cc1	+	3	8	6	5	8	14	-25	-4
Cc1ccc(C(=O)OCC(=O)Nc2ccccc2C(F)(F)F)cc1S(=O)(=O)N1CCOCC1	i	3	-4	4	2	-4	/	/	/
O=C(N/N=C/c1ccc(-c2ccc([N+](=O)[O-])cc2)o1)c1cccnc1	+	/	8	3	8	13	49*	-15	-17
NC(=O)C1CCN(C(=O)c2cccc3ccccc23)CC1	i	3	0	2	1	-1	/	/	/
N#C/C(=C(/O)COC(=O)CSc1ccc2ccccc2c1)c1nc2ccccc2[nH]1	+	-2	15	0	12	15	31	-48	25
CCCCC(=O)NC(c1ccco1)c1c(O)ccc2ccccc12 (configuration not stated)	i	5	0	2	0	2	/	/	/
O=C1C2C3C=CC(C3)C2C(=O)N1c1cccc(-c2nc3ccccc3o2)c1 (configuration not stated)	+	-4	2	-1	8	1	13	-40	-5
O=C(Nc1ccc(-c2nc3cc(Cl)ccc3c(=O)o2)cc1)c1ccco1	+	2	-4	7	13	-2	-6	-21	-25
O=C(CCN1C(=O)/C(=C/C=C/c2ccccc2)SC1=S)Nc1nc2ccccc2s1	+	-2	12	2	0	5	32	-14	-51
CC(=O)c1cc(NC(=O)c2ccc(C)cc2)c(=O)oc1C	i	-1	3	9	4	3	/	/	/
Cc1ccc(S(=O)(=O)N(C)C)cc1NC(=O)COc1cccc(-n2cnnn2)c1	i	3	1	-1	4	/	/	/	/
CCCC(=O)N=C1SC2CS(=O)(=O)CC2N1c1ccc(-c2nc3ccc(C)cc3s2)cc1 (configuration not stated)	+	-8	8	0	0	5	2	-25	-5
CCCCCCCCCCCC1N=C(N)NC(CCCO)=C1C(=O)OC (configuration not stated)	+	9	13	/	16	/	49*	-28	-35
Cc1onc(-c2ccccc2)c1C(=O)N/N=C/c1cc(Br)c(O)c(Br)c1	+	7	-1	/	1	/	2	31	4
Cc1occc1-c1nnc(SCC(=O)NCCc2ccccc2)n1Cc1ccccc1	+	5	6	4	5	6	13	-23	11
FC(F)(F)c1ccccc1Cc1c(-c2cccc(Br)c2)nc2c3ccccc3ccn12	+	/	16	/	6	/	10	-2	11
Cc1cc(=O)oc2cc(OC(C)C(=O)NCC3CCC(C(=O)O)CC3)ccc12 (configuration not stated)	i	1	4	-4	-3	3	/	/	/
CCOC(=O)c1c(C)[nH]c(C(=O)N2CCN(C(=O)OCC)CC2)c1C	i	2	1	-2	-3	1	/	/	/
O=[N+]([O-])c1nn(-c2ccccc2)[n+]([O-])c1N1CCN(c2ccccc2)CC1	i	1	2	-4	-9	-1	/	/	/
O=C(O)CC(NC(=O)/C(=C/c1ccccc1)NC(=O)c1ccccc1)c1ccccc1 (configuration not stated)	i	7	2	2	8	0	/	/	/
N#Cc1c(SCC(=O)Nc2cccc(F)c2)sc2c(O)cc(=O)[nH]c12	i	0	-16	0	9	6	/	/	/
SMILES	Rpn11 block	IDE act	HNF4A DNA FP	IDE inh	CSN inh	TPT1 inh	Rpn11 inh conf	MMP-2 counter	Thrombin FP
C=CC[n+]1c(-c2ccccc2)csc1NC(C)(C)C	i	1	3	-6	4	-3	/	/	/
Cc1ccc(NC(=O)C2CCN(S(=O)(=O)c3ccc4c(c3)NC(=O)C(C)S4)CC2)cc1C (configuration not stated)	i	-5	2	6	-2	0	/	/	/
O=C(c1ccco1)N1CCN(c2ncnc3c(-c4ccccc4)nsc23)CC1	+	-1	-27	1	5	-2	5	-6	-4
COc1ccc(OC)c(C(C(=O)NC2CCCCC2)N(C(=O)c2snc(C(N)=O)c2N)c2ccccc2OC)c1 (configuration not stated)	i	-1	3	4	-3	0	/	/	/
CCOC(=O)c1cc(-c2ccccc2)sc1NC(=O)C(C)N1C(=O)NC(C)(c2ccc(Cl)cc2)C1=O (configuration not stated)	+	2	51*	6	6	5	13	11	4
CNC(=O)c1ccsc1NC(=O)C1CCCN1S(=O)(=O)c1cccs1 (configuration not stated)	i	1	1	-3	0	2	/	/	/
